# From ChEMBL document CHEMBL4622976, “Development of pH/Glutathione-Responsive Theranostic Agents Activated by Glutathione S-Transferase π for Human Colon Cancer” (J Med Chem, 2020)
# How the values were obtained:
# HT-29 [1] = test: Antiproliferative activity against human HT-29 cells by MTT assay; assay type: functional, cell-based
# Outline: (§1)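 MTT assay. Cells were grown in DMEM/RPMI 1640 with 10% FBS, penicillin and streptomycin at 37 °C under 5% CO2. After a PBS wash, cells got 0.5 mg/mL MTT for 3 h at 37 °C. Formazan was dissolved in DMSO and absorbance read at 570 nm. Inhibition was expressed as a percentage and IC50 calculated. Means ± SD come from three separate experiments.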
# [2] = Toxicity in ip dosed ICR mouse for 14 days; assay type: organism-based; settings: in vivo
# Outline: (§2)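 Female ICR mice, randomised, n = 10 per group. Single intraperitoneal dose of 240.0, 300.0, 375.0, 468.8 or 585.9 mg/kg, or vehicle. Deaths recorded at 1 h, 4 h, days 1–4 and days 5–14. Body weight, drinking, eating and activity observed over 14 days. Survival percentage taken on day 14; LD50 derived from the dose–mortality data.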
# [3] = Drug metabolism assessed as GSTpi (unknown origin) mediated compound fluorescence activation at 1 uM in presence of 100 uM cysteine by HPLC analysis; assay type: ADME; settings: human
# Outline: (§3)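 Selectivity test: compound (1 µM) with catalytic GSTπ and each analyte in water with 1% (v/v) DMSO at pH 4.0, 37 °C for 0.5 h. Analytes were cations at 1 mM; amino acids, vitamin C, Na2S and GSH at 100 µM. Readout was fluorescence emission spectra (excitation 440 nm, recorded 450–650 nm).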
# HT-29 [4] = test: Induction of apoptosis in human HT-29 cells at 2.5 uM incubated for 72 hrs by FITC-AnnexinV/PI staining based flow cytometry relative to control; assay type: functional
# Outline: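 HT29 cells were cultured 12 h, then exposed to compound (0.4, 1.0, 2.5 µM) or vehicle for 72 h. Harvested cells were stained with Annexin V and PI, and apoptotic cell percentages measured by flow cytometry. Means ± SD come from three separate experiments.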
# [5] = Drug uptake in human CCD-841 cells at 1 uM measured within 10 mins by confocal fluorescence microscopy; assay type: ADME, cell-based
# Outline: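 Cells were seeded at 2×10^5 in glass-bottom dishes and allowed to attach. Medium was then replaced with DMEM containing 1 µM compound. Confocal images were taken every minute for 60 min with a 40× water objective, 405 nm laser and 480–530 nm filter. Intracellular fluorescence intensity was quantified.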
# [6] = Drug metabolism assessed as GSTpi (unknown origin) mediated compound fluorescence activation at 1 uM in presence of 100 uM glycine by HPLC analysis; assay type: ADME; settings: human; outline: as §3
# [7] = Drug metabolism assessed as GSTpi (unknown origin) mediated compound fluorescence activation at 1 uM in presence of 50 uM H2O2 by HPLC analysis; assay type: ADME; settings: human
# HT-29 [8] = test: Induction of autophagy in human HT-29 cells assessed as increase in LC3-II protein level incubated for 72 hrs by Western blot analysis; assay type: functional, cell-based
# Outline: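 HT29 cells (1.5×10^5/mL) exposed to compound or vehicle for 72 h, then lysed. Lysates (0.05 mg/lane) run on 12% SDS-PAGE, transferred to nitrocellulose, blocked with 5% non-fat milk and probed for LC3, p62, beclin-1 and β-actin. Bands quantified relative to β-actin, with LC3-II/LC3-I ratio also calculated; means ± SD from three independent assays.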
# [9] = Drug metabolism assessed as GSTpi (unknown origin) mediated compound fluorescence activation at 1 uM in presence of 1 mM Ca2+ by HPLC analysis; assay type: ADME; settings: human; outline: as §3
# HT-29 [10] = test: Antitumor activity against human HT-29 cells xenografted in nude BALB/c mouse assessed as tumor weight level at 40 mg/kg, ip dosed every day for 21 days (reference value: 1.49 +/- 0.27 g); assay type: functional
# [11] = Toxicity in ICR mouse assessed as induction of abnormality in general activity behavior at 240 mg/kg, ip for 14 days; assay type: organism-based; settings: in vivo, 336 h
# Outline: (§4)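 Female ICR mice (n = 10 per group) given a single intraperitoneal dose at 240.0, 300.0, 375.0, 468.8 or 585.9 mg/kg, or vehicle. Deaths recorded at 1 h, 4 h and daily through day 14. Body weight, drinking, eating and activity observed for abnormality; LD50 derived from mortality.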
# [12] = Drug metabolism assessed as GSTpi (unknown origin) mediated compound fluorescence activation at 1 uM in presence of 1 mM Zn2+ by HPLC analysis; assay type: ADME; settings: human; outline: as §3
# [13] = Drug metabolism assessed as GSTpi (unknown origin) mediated compound fluorescence activation at 1 uM in presence of 50 uM […] by HPLC analysis; assay type: ADME; settings: human
# [14] = Drug metabolism assessed as GSTpi (unknown origin) mediated compound fluorescence activation at 1 uM in presence of 100 uM histidine by HPLC analysis; assay type: ADME; settings: human; outline: as §3
# HT-29 [15] = test: Induction of apoptosis in human HT-29 cells assessed as increase in cleaved PARP protein level incubated for 72 hrs by Western blot analysis; assay type: functional, cell-based
# Outline: (§5)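 HT29 cells (1.5×10^5/mL) were treated for 72 h and lysed. Lysate (0.05 mg/lane) was run on 12% SDS-PAGE and transferred to nitrocellulose. After blocking in 5% non-fat milk, blots were probed for Bax, Bcl-2, cleaved caspase-3, cleaved PARP, LC3, p62 and beclin-1. Levels were normalised to β-actin, and means ± SD taken from three independent assays.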
# [16] = Toxicity in ICR mouse assessed as induction of animal death at 240 to 585.9 mg/kg, ip measured after 4 hrs; assay type: organism-based; settings: in vivo; outline: as §2
# [17] = Toxicity in ICR mouse assessed as induction of abnormality in body weight level at 240 mg/kg, ip for 14 days; assay type: organism-based; settings: in vivo, 336 h; outline: as §4
# [18] = Antiproliferative activity against rat 9L-2 cells by MTT assay; assay type: functional, cell-based; outline: as §1
# [19] = Drug metabolism assessed as GSTpi (unknown origin) mediated compound fluorescence activation at 1 uM in presence of 100 uM serine by HPLC analysis; assay type: ADME; settings: human; outline: as §3
# [20] = Drug metabolism assessed as GSTpi (unknown origin) mediated compound fluorescence activation at 1 uM in presence of 1 mM Mg2+ by HPLC analysis; assay type: ADME; settings: human; outline: as §3
# [21] = Toxicity in ICR mouse assessed as induction of animal survival rate at 585.9 mg/kg, ip measured after 14 days; assay type: organism-based; settings: in vivo; outline: as §2
# HepG2 = test: Antiproliferative activity against human HepG2 cells by MTT assay; assay type: functional, cell-based; outline: as §1
# HT-29 [22] = test: Induction of autophagy in human HT-29 cells assessed as increase in Beclin-1 protein level incubated for 72 hrs by Western blot analysis; assay type: functional, cell-based; outline: as §5
# [23] = Drug localization in colon of intra-operative mouse xenografted with human HT-29/Luc cells at 40 mg/kg, iv measured after 2 hrs post dose by fluorescence imaging assay; assay type: ADME, organism-based; settings: in vivo
# Outline: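 Orthotopic model: 1×10^6 HT29/Luc cells were injected into the upper colon of anaesthetised nude mice (5–6 weeks old). Tumours were confirmed by bioluminescence after two weeks. Dosing was 40 mg/kg iv, with whole-body bioluminescence and fluorescence imaging at 2 h under pentobarbital anaesthesia. Organs were then excised and imaged ex vivo (ex/em 430/490 nm).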
# [24] = Toxicity in ICR mouse assessed as induction of animal survival rate at 240 mg/kg, ip measured after 14 days; assay type: organism-based; settings: in vivo; outline: as §2
# [25] = Toxicity in ICR mouse assessed as induction of animal survival rate at 468.8 mg/kg, ip measured after 14 days; assay type: organism-based; settings: in vivo; outline: as §2
smiles,measurement,setting,value
COc1cc(-c2nc(NC(=O)OCC3=CCCCC3=O)cc3c2[nH]c2ccccc23)cc(OC)c1OC,IC50,HT-29 [1],920 nM
same,LD50 at 336 h,[2],475 mg/kg
same,Drug metabolism,[3],Metabolite_Notdetected
same,Activity,HT-29 [4],52.3%
same,Drug uptake,[5],Not Active
same,Drug metabolism,[6],Metabolite_Notdetected
same,Drug metabolism,[7],Metabolite_Notdetected
same,Activity,HT-29 [8],Dose-dependent effect
same,Drug metabolism,[9],Metabolite_Notdetected
same,Activity,HT-29 [10],0.48 g
same,Activity,[11],Non-Toxic
same,Drug metabolism,[12],Metabolite_Notdetected
same,Drug metabolism,[13],Metabolite_Notdetected
same,Drug metabolism,[14],Metabolite_Notdetected
same,Activity,HT-29 [15],Dose-dependent effect
same,Activity,[16],Non-Toxic
same,Activity,[17],Non-Toxic
same,IC50,[18],4320 nM
same,Drug metabolism,[19],Metabolite_Notdetected
same,Drug metabolism,[20],Metabolite_Notdetected
same,survival at 336 h,[21],10%
same,IC50,HepG2,1570 nM
same,Activity,HT-29 [22],Dose-dependent effect
same,Drug uptake,[23],Active
same,survival at 336 h,[24],100%
same,survival at 336 h,[25],40%
